Data on 97 compounds can be found in ChEMBL document CHEMBL4513216, “Probing the Open Global Health Chemical Diversity Library for Multistage-Active Starting Points for Next-Generation Antimalarials” (ACS Infect Dis, 2020).

The nature of the data set: Toxicity liver stage against HepG2, at 10uM. Also on record: test concentration 10 uM, cell line HepG2-A16-CD81EGFP. The data set is classed as cell-based. The conditions noted are these: human, HepG2-A16-CD81EGFP cells; read-out: INHIBITION
The method in brief:
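Uninfected HepG2-A16-CD81EGFP cells, 3 × 10^3 per well, 1536-well, plated on prespotted compound at 10 μM final, parasite-free screening media added to match infected plates; puromycin 10 μM positive, DMSO 0.5% negative; run in parallel with 48 h PbLuc assay at 37 °C, 5% CO2; viability by CellTiter-Glo luminescence, normalized to controls.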
`O=C(O)C[C@@H]1CCN(C(=O)c2cccs2)C[C@@H]1CCN1CCCCC1`: the cytotoxicity at 10 µM stood at 2.4%.

As to `COc1ccc(Cl)cc1Nc1nc(N)c(C(C)=O)s1`, the cytotoxicity at 10 µM stood at 2.52%.

In the case of `Cn1cc(NC(=O)CNC(=O)N2CCN(c3ccc(F)cc3)CC2)cn1`, the cytotoxicity at 10 µM was determined as 2.27%.

For the compound `CC(C)n1nc(O)c2c1NC(=O)CSC2c1cnn(C)c1` (configuration not stated), the cytotoxicity at 10 µM was -5.28%.

As to `COCCn1ccc2c(NC(=O)c3n[nH]c4c3CCC4)cccc21`, the cytotoxicity at 10 µM is -1.6%.

For the compound `CCS(=O)(=O)N1CC(c2nc(-c3cccs3)no2)C1`, the cytotoxicity at 10 µM was -7.3%.

Regarding `CCOc1ccccc1NC(=O)NCC(C)(O)CCSC` (configuration not stated), the cytotoxicity at 10 µM was -6.14%.

Consider `CC(C)COCC1CN(Cc2ccoc2)Cc2ncn(C)c21` (configuration not stated), for which the cytotoxicity at 10 µM worked out at 4.53%.

Consider `CS(=O)(=O)N1CCc2nc(NC(=O)Nc3c(F)cccc3F)sc2C1`, for which the cytotoxicity at 10 µM is -10.4%.

Consider `COCC(=O)N1CC[C@H]2C[C@@H](c3nnc(C4CC4)o3)O[C@@H]2C1`, for which the cytotoxicity at 10 µM was -6.77%.

In the case of `CCC(=O)N1CCC(c2nc3ccc(NC(C)C)cn3n2)CC1`, the cytotoxicity at 10 µM was -10.2%.

For `CCC(CCNC(=O)c1cc(C2CC2)nc2c1cnn2C)n1cccn1` (configuration not stated), the cytotoxicity at 10 µM stood at 2.04%.

`COCC(=O)N1CCC(c2c(C(=O)N(C)C)sc3ncccc23)C1` (configuration not stated): the cytotoxicity at 10 µM came out at 1.55%.

Turning to `O=C(c1cccnc1)N1CCCC(c2ccnc3nccn23)C1` (configuration not stated), the cytotoxicity at 10 µM was 6.2%.

Consider `CC(C)(C)c1nc(CN(Cc2ccccc2Cl)C2CCCC2)no1`, for which the cytotoxicity at 10 µM worked out at 3.25%.

Consider `CCc1ncc2c(n1)CN(CC1CCCCO1)CC2` (configuration not stated), for which the cytotoxicity at 10 µM was -21.1%.

For the compound `Cc1ccc(CC(=O)NCC(O)c2ccc(Cl)cc2Cl)cn1` (configuration not stated), the cytotoxicity at 10 µM is -10.1%.

With `CC(C(=O)NC(C)(C)C)S(=O)(=O)Cc1noc(C(C)(C)C)n1` (configuration not stated), the cytotoxicity at 10 µM is -10.8%.

`COc1ccccc1CC1CCCN1C(=O)c1cn[nH]c1C` (configuration not stated): the cytotoxicity at 10 µM was determined as 0.58%.

`Cc1ccc(NC(=O)N2CC[C@@H](O)C2)c(-c2nc(C3CC3)no2)c1`: the cytotoxicity at 10 µM was -4.16%.

For `O=S(=O)(c1ccc(Cl)s1)N1CCCn2ncnc21`, the cytotoxicity at 10 µM is -3.06%.

As to `CCOCC(=O)N(C)Cc1nc(C(F)(F)F)cs1`, the cytotoxicity at 10 µM was 2.49%.

For the compound `O=C(N1CCN(c2ccccc2O)CC1)C1(O)Cc2ccccc2C1`, the cytotoxicity at 10 µM is 0.0894%.

Consider `COC1CCN(CCNC(=O)C2CCCCC2)CC1`, for which the cytotoxicity at 10 µM amounted to 0.545%.

With `Cc1ccccc1CS(=O)(=O)Cc1nc(C2CC2)no1`, the cytotoxicity at 10 µM is 4.49%.

`O=C(COC1CCCC1)N1CCCN(c2ncccn2)CC1`: the cytotoxicity at 10 µM worked out at 15.9%.

Regarding `COc1ncccc1NC(=O)N1CCCC1c1cc(C)no1` (configuration not stated), the cytotoxicity at 10 µM was -9.66%.

Regarding `O=C(Cc1csc(-c2ncccn2)n1)N1CCN2CCCCC2C1` (configuration not stated), the cytotoxicity at 10 µM turned out to be 7.94%.

As for `Cc1ccsc1CNCc1c(C(C)C)nn(C)c1N1CCOCC1`, the cytotoxicity at 10 µM was determined as 8.42%.

For the compound `COc1ccccc1C(=O)Nc1c(C)cnn1CC1CC1`, the cytotoxicity at 10 µM was -3.47%.

For the compound `O=C(CCc1ccccn1)NCC(O)c1ccc(Cl)cc1Cl` (configuration not stated), the cytotoxicity at 10 µM was determined as 8.54%.

Regarding `Cn1cc(CNCCNC(=O)Cc2ccccc2)c(-c2cccnc2)n1`, the cytotoxicity at 10 µM turned out to be 13.1%.

As for `CC(C)(CO)CCCNC(=O)NC1(c2ccccc2F)CC1`, the cytotoxicity at 10 µM was found to be 9.08%.

Regarding `CN(C)C(=O)c1cccn1-c1ccc2c(c1)OCCO2`, the cytotoxicity at 10 µM was 12.6%.

Take `COCc1cccc(NC(=O)N(C)Cc2ncc(C)c(OC)c2C)c1`: the cytotoxicity at 10 µM is -1.01%.

Turning to `CCc1ccc(C(=O)O)cc1S(=O)(=O)Nc1ccc(=O)n(C)c1`, the cytotoxicity at 10 µM amounted to 11.7%.

Consider `NS(=O)(=O)c1cnc(NCC2(c3ccccc3)CCC2)s1`, for which the cytotoxicity at 10 µM is -4.88%.

Regarding `OCCN(Cc1nc(-c2ccc3c(c2)OCO3)no1)CC1CC1`, the cytotoxicity at 10 µM amounted to 8.37%.

With `CC(NCc1cccc(S(=O)(=O)N(C)C)c1)c1ccccn1` (configuration not stated), the cytotoxicity at 10 µM is -10.5%.

With `CN1CCC(CNC(=O)c2ccc3cccc(Cl)c3n2)C1` (configuration not stated), the cytotoxicity at 10 µM was -8.93%.

As to `CCc1noc(CN(CC)Cc2cc3ccc(C)cc3[nH]c2=O)n1`, the cytotoxicity at 10 µM is 0.417%.

`COC(=O)C1C=CCN1C(=O)c1cc(COc2ccccc2)[nH]n1` (configuration not stated): the cytotoxicity at 10 µM was -4.45%.

Regarding `O=C(O)c1ccccc1C1CCN(Cc2ccc(-c3cc[nH]n3)o2)C1` (configuration not stated), the cytotoxicity at 10 µM is -10.2%.

As to `Cc1nc(O)cc(C2CCN(C(=O)c3[nH]nc4c3CC(C)CC4)CC2)n1` (configuration not stated), the cytotoxicity at 10 µM was 3.06%.

As to `CCN(CC)C(=O)c1ccc(Cl)c(NC(=O)c2cc[nH]n2)c1`, the cytotoxicity at 10 µM came out at 7.86%.

For the compound `CCn1cc(CN2CCCC(c3[nH]ncc3-c3ccc(F)cc3)C2)cn1` (configuration not stated), the cytotoxicity at 10 µM came out at 1.63%.

For the compound `CNc1nc(C(=O)N2CCn3nc(C(=O)OC)cc3C2)cs1`, the cytotoxicity at 10 µM was -8.61%.

Take `CC(C)C(=O)N1CCC(CNc2nc(C(C)C)nc3c2cnn3C)CC1`: the cytotoxicity at 10 µM was -4.25%.

On to `O=C(NC1CC1)C1CNCCN1C(=O)COc1ccc2c(c1)OCO2` (configuration not stated), for which the cytotoxicity at 10 µM was -1.74%.

As for `CC(C)C1CN(C(=O)c2cc(=O)[nH]c(=O)[nH]2)CCC(=O)N1CC1CC1` (configuration not stated), the cytotoxicity at 10 µM is 1.08%.

`CCc1cc(NCCN2CCNC2=O)n2nccc2n1`: the cytotoxicity at 10 µM was -3.04%.

For the compound `CCn1c(CC2CCN(C(=O)C3COCCO3)CC2)nn(C)c1=O` (configuration not stated), the cytotoxicity at 10 µM is -0.525%.

On to `Cc1cc(N2CCC3(CC2)C(C(=O)O)CC(=O)N3C)nc2ccccc12` (configuration not stated), for which the cytotoxicity at 10 µM was -1.6%.

As for `Cn1c(CN2CCOCC2)nnc1C1CCCN(CC(N)=O)C1` (configuration not stated), the cytotoxicity at 10 µM worked out at 5.23%.

`O=C1NC(C(=O)NCc2cccnc2Oc2ccc(F)cc2F)CO1` (configuration not stated): the cytotoxicity at 10 µM is -1.32%.

For the compound `CC(c1ccccn1)N(C)Cc1cccc(C(=O)Nc2nccn2C)c1` (configuration not stated), the cytotoxicity at 10 µM stood at 14.6%.

In the case of `CC(Nc1nc(-c2ccccc2)nc2c1CCNCC2)c1nccs1` (configuration not stated), the cytotoxicity at 10 µM worked out at 2.49%.

With `O=C(COc1ccc2cccnc2c1)N1CCN[C@H]2CS(=O)(=O)C[C@H]21`, the cytotoxicity at 10 µM is 7.98%.

For the compound `Nc1ccnc(C(=O)N2CCCC3(CCC(=O)N(C4CCCC4)C3)C2)c1` (configuration not stated), the cytotoxicity at 10 µM was -19.8%.

For `COc1cccc(-c2cc(NCC(=O)O)nc3[nH]ccc23)n1`, the cytotoxicity at 10 µM was found to be 8.09%.

`Cc1cc(N(C)CCN(C)C)n2nc(C)cc2n1`: the cytotoxicity at 10 µM is 7.77%.

`CSc1cccc(CN(C)C(=O)c2ccc(C3CCCNC3)cc2)c1` (configuration not stated): the cytotoxicity at 10 µM was -3.07%.

Regarding `COC(=O)NCc1cc2n(n1)CCCN(C(C)=O)C2`, the cytotoxicity at 10 µM was -2.26%.

As for `CCn1c(N)nc2cc(C(=O)NCCc3ccccc3C)cnc21`, the cytotoxicity at 10 µM is -10.8%.

For the compound `CC(C(=O)Nc1ccc(N2CCCC2)nc1)n1cccn1` (configuration not stated), the cytotoxicity at 10 µM is -17.1%.

As to `CCC(NC(=O)C1CC1)c1ccccc1OCC(=O)N1CCCC1` (configuration not stated), the cytotoxicity at 10 µM was -9.16%.

As to `CN1CCCC1CNC(=O)CCCOc1cccc(Br)c1` (configuration not stated), the cytotoxicity at 10 µM is -11.3%.

Turning to `O=C(CCCc1ccccn1)N1CCCC(n2cccn2)C1` (configuration not stated), the cytotoxicity at 10 µM was -10.7%.

Turning to `Cn1ccnc1CC1CCCN(Cc2noc(C3CC3)n2)C1` (configuration not stated), the cytotoxicity at 10 µM is -5.68%.

Turning to `CN1CCC(N(C)C(=O)c2cnc3c(cnn3C3CCCC3)c2)CC1`, the cytotoxicity at 10 µM was -26.9%.

As for `O=C(c1ccc(-n2cnnc2)cc1)N1CCCC(n2ccnc2)C1` (configuration not stated), the cytotoxicity at 10 µM was -10.7%.

`CCOCC(O)CN1CCN(C(=O)c2cccc(CC#N)c2)CC1` (configuration not stated): the cytotoxicity at 10 µM is -16.4%.

As for `COc1c(C)cnc(CN2CCOC(CNc3cccnn3)C2)c1C` (configuration not stated), the cytotoxicity at 10 µM was -10.5%.

In the case of `Cc1cnc(CN2CCCC2c2noc(C(C)C)n2)cn1` (configuration not stated), the cytotoxicity at 10 µM is -15.1%.

With `CC(C(=O)NCc1ccc(N2CCCCC2)nc1)S(C)(=O)=O` (configuration not stated), the cytotoxicity at 10 µM is -8.81%.

Take `c1ccc2oc(CCCN3CCCC3c3noc(C4CC4)n3)nc2c1` (configuration not stated): the cytotoxicity at 10 µM was -13.5%.

On to `Cn1nc2c(cc1=O)CN(Cc1coc(-c3cccc(F)c3)n1)CC2`, for which the cytotoxicity at 10 µM was -12.6%.

For `O=C(c1cc2cc(I)ccc2[nH]1)N1CCC(Nc2cccnn2)CC1`, the cytotoxicity at 10 µM is -8.12%.

For the compound `Fc1ccc(-c2nnc(CN3CCCC3Cn3cncn3)o2)cc1` (configuration not stated), the cytotoxicity at 10 µM was -10.5%.

`Cc1cnc(CN(C)C2CCN(CCc3ccccn3)CC2)cn1`: the cytotoxicity at 10 µM was -12.1%.

For the compound `COCCN1CCN(CCS(=O)(=O)C(F)(F)F)CC1C` (configuration not stated), the cytotoxicity at 10 µM is -5.77%.

As to `Cc1cnn(CC2CCCN2Cc2nnc(Cc3ccccc3)o2)c1` (configuration not stated), the cytotoxicity at 10 µM is -11.7%.

Turning to `Cc1cc(C2CCCN2Cc2ccn(C)c(=O)c2)no1` (configuration not stated), the cytotoxicity at 10 µM was -9.03%.

For `Cc1nc2ccccc2c(=O)n1CCC(=O)N1CCNC(=O)C1`, the cytotoxicity at 10 µM is -19%.

As for `c1ccc(-c2cnc(CN3CCn4c(nnc4C4CC4)C3)o2)cc1`, the cytotoxicity at 10 µM is -7.67%.

Turning to `CCOc1ncccc1NC(=O)NCC(O)c1ccccc1OC` (configuration not stated), the cytotoxicity at 10 µM is -8.36%.

In the case of `Cc1ccc(C(=O)N2CCN(Cc3ccsc3)CC2)n1C`, the cytotoxicity at 10 µM came out at 0.914%.

Consider `CCc1nc(C2CCCN2C(=O)c2cc(C3CC3)[nH]n2)no1` (configuration not stated), for which the cytotoxicity at 10 µM is 1.03%.

Turning to `CCOCCN1CCCC(c2cc(C(N)=O)[nH]n2)C1` (configuration not stated), the cytotoxicity at 10 µM came to 3.78%.

Regarding `Cc1cnn(CC2CCCCN2C(=O)c2cc(C(N)=O)cs2)c1` (configuration not stated), the cytotoxicity at 10 µM came out at 2.02%.

For `Cc1nc2ccccc2nc1CN1CCCC1Cn1cncn1` (configuration not stated), the cytotoxicity at 10 µM is -1.28%.

As to `CN(Cc1ccsc1)C(=O)CS(=O)(=O)Cc1ccc(Cl)c(Cl)c1`, the cytotoxicity at 10 µM was -0.987%.

For the compound `O=C1NC2(CCN(C(=O)N3CCOCC3)CC2)CC1c1cccnc1` (configuration not stated), the cytotoxicity at 10 µM is -128%.

Consider `CNC(=O)CN1CC[C@H]2CN(C(=O)c3cccn3C)C[C@H]2C1`, for which the cytotoxicity at 10 µM worked out at 2.31%.

Regarding `O=C(NCc1ccco1)[C@H]1C[C@@H]2CCN(c3ncccn3)C[C@H]2O1`, the cytotoxicity at 10 µM worked out at 7.1%.

Consider `CC(=O)N1CCC(c2nc3ccc(NC4CCC4)cn3n2)CC1`, for which the cytotoxicity at 10 µM was -107%.

On to `CSc1nc(N)cc(N2C[C@H]3CC[C@@H](C2)N(Cc2cscn2)C3=O)n1`, for which the cytotoxicity at 10 µM is -12%.
